We go through 2 molecules from ChEMBL document CHEMBL5653630, “Activation of the p53-MDM4 regulatory axis defines the anti-tumour response to PRMT5 inhibition through its role in regulating cellular splicing” (Sci Rep, 2018).

The structures appear in SMILES notation. Active and inactive are the calls of the source. The rule behind the calls is not given here.

Assay [1] relates to A-375. Kind of assay: Antiproliferative activity against human A-375 cells assessed as cell growth inhibition incubated for 10 days. It is filed as functional. As to conditions: A-375, 240 h, time 10 day. The procedure, abridged:
(§1)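 Cells kept in RPMI-1640 with 10% FBS, 2 mM L-alanyl-L-glutamine and 1 mM Na pyruvate (or a special medium) at 37°C, 5% CO2. Compound added 24 h after seeding, 10 concentrations in 3.16-fold dilution, 0.1% DMSO final. Medium replaced and cells re-dosed at 168 h; 240 h incubation. Nuclei fixed, dye-stained and imaged. gIC50 = growth midway between untreated and time-zero cell counts, from a 4-parameter fit.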

The subject of assay [2] is G-402. Briefly: Antiproliferative activity against human G-402 cells assessed as cell growth inhibition incubated for 10 days. The class given is functional. As to conditions: G-402, 240 h, time 10 day. The procedure, abridged:
(§2)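 Outsourced panel run in 384-well plates. Cells were grown in RPMI-1640/10% FBS or a special medium at 37°C, 5% CO2. Compound was added 24 h after seeding as a 10-point, 3.16-fold series in 0.1% DMSO. Medium was refreshed and cells re-dosed at 168 h, with a time-zero plate kept. At 240 h cells were fixed, nuclei stained and imaged. gIC50 is growth midway between untreated and time zero, from a 4-parameter fit.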

The subject of assay [3] is 786-0. Kind of assay: Antiproliferative activity against human 786-0 cells assessed as cell growth inhibition incubated for 10 days. The class given is functional. As to conditions: 786-0, 240 h, time 10 day. The procedure, abridged:
as §1

Assay [4] has as its system 639-V. Kind of assay: Antiproliferative activity against human 639-V cells assessed as cell growth inhibition incubated for 10 days. The class given is functional. As to conditions: 240 h, time 10 day. The procedure, abridged: as §1
Assay [5] relates to SK-MES-1. Briefly: Antiproliferative activity against human SK-MES-1 cells assessed as cell growth inhibition incubated for 10 days. To be noted: SK-MES-1, 240 h, time 10 day. It is filed as functional.
Assay [6] relates to MEG-01. Briefly: Antiproliferative activity against human MEG-01 cells assessed as cell growth inhibition incubated for 10 days. The class given is functional. As to conditions: MEG-01, 240 h, time 10 day.
Assay [7] concerns SAOS-2. Briefly: Antiproliferative activity against human SAOS-2 cells assessed as cell growth inhibition incubated for 10 days. It is filed as functional. To be noted: SAOS-2, 240 h, time 10 day.
A short description of assay [8]: Antiproliferative activity against human MT-3 cells assessed as cell growth inhibition incubated for 10 days. It is filed as functional. As to conditions: MT-3, 240 h, time 10 day.
The subject of assay [9] is SK-MEL3. Kind of assay: Antiproliferative activity against human SK-MEL3 cells assessed as cell growth inhibition incubated for 10 days. It is filed as functional. To be noted: SK-MEL3, 240 h, time 10 day.
The subject of assay [10] is ARH-77. Kind of assay: Antiproliferative activity against human ARH-77 cells assessed as cell growth inhibition incubated for 10 days. It is filed as functional. As to conditions: ARH-77, 240 h, time 10 day. The procedure, abridged:
as §1

Assay [11] is described as follows: Antiproliferative activity against human HLF cells assessed as cell growth inhibition incubated for 10 days. It is filed as functional. To be noted: 240 h, time 10 day. The procedure, abridged:
as §2

Assay [12] concerns BPH-1. Kind of assay: Antiproliferative activity against human BPH-1 cells assessed as cell growth inhibition incubated for 10 days. The class given is functional. To be noted: BPH-1, 240 h, time 10 day. In short, it runs like this:
as §1

Assay [13] deals with HuCCT-1. Kind of assay: Antiproliferative activity against human HuCCT-1 cells assessed as cell growth inhibition incubated for 10 days. As to conditions: HuCCT-1, 240 h, time 10 day. It is filed as functional. In short, it runs like this: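 Eurofins panel, 384-well. Cells kept in RPMI-1640 with 10% FBS, 2 mM L-alanyl-L-glutamine and 1 mM Na pyruvate, or in a special medium, at 37°C under 5% CO2. Compound added 24 h after seeding as 10 concentrations in 3.16-fold steps, 0.1% DMSO final. Medium replaced and compound re-dosed at 168 h. After 240 h, cells fixed and nuclei stained for imaging. gIC50 = growth midway between untreated cells and time-zero count.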

The nature of assay [14]: Antiproliferative activity against human Ri-1 cells assessed as cell growth inhibition incubated for 6 days by celltiter-glo assay. It is filed as functional. As to conditions: Ri-1, 144 h, time 6 day. In short, it runs like this:
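Cells seeded in 384-well plates at an optimized density and held 24 h. CellTiter-Glo luminescence read at Day 0 and Day 6. Four-parameter fit. gIC50 = midpoint of the growth window between DMSO and T0. Curves required ≥1.5 population doublings.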
For orientation: ATP-based viability assays read luminescence as a measure of living cells.

The subject of assay [15] is RPMI-6666. Kind of assay: Antiproliferative activity against human RPMI-6666 cells assessed as cell growth inhibition incubated for 10 days. It is filed as functional. To be noted: RPMI-6666, 240 h, time 10 day.
For assay [16], the system named is SW948. Kind of assay: Antiproliferative activity against human SW948 cells assessed as cell growth inhibition incubated for 10 days. As to conditions: SW948, 240 h, time 10 day. The class given is functional.
Assay [17] is described as follows: Antiproliferative activity against human C32TG cells assessed as cell growth inhibition incubated for 10 days. It is filed as functional. As to conditions: 240 h, time 10 day. In short, it runs like this:
as §1

The subject of assay [18] is SW1783. Briefly: Antiproliferative activity against human SW1783 cells assessed as cell growth inhibition incubated for 10 days. It is filed as functional. As to conditions: SW1783, 240 h, time 10 day.
The subject of assay [19] is SW480. Briefly: Antiproliferative activity against human SW480 cells assessed as cell growth inhibition incubated for 10 days. It is filed as functional. To be noted: SW480, 240 h, time 10 day.
The test system of assay [20] is H4. Kind of assay: Antiproliferative activity against human H4 cells assessed as cell growth inhibition incubated for 10 days. The class given is functional. To be noted: H4, 240 h, time 10 day. The procedure, abridged: as §2
Assay [21] relates to Z-138. Kind of assay: Induction of cell cycle arrest in human Z138 cells expressing full length MDM4 assessed as accumulation of cells at G1 phase at 500 nM incubated for 4 days. As to conditions: time 4.0 day. It is filed as functional, cell-based.
Assay [22] concerns HCT-116. Briefly: Antiproliferative activity against human HCT-116 cells assessed as cell growth inhibition incubated for 10 days. The class given is functional. As to conditions: HCT-116, 240 h, time 10 day. The procedure, abridged:
as §2

Assay [23] concerns KATO III stomach cancer cell line. Kind of assay: Antiproliferative activity against human KATO III stomach cancer cell line assessed as cell growth inhibition incubated for 10 days. It is filed as functional. To be noted: 240 h, time 10 day. In short, it runs like this: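 Eurofins-panel 10-day assay in 384-well plates. Cells grown in RPMI-1640 with 10% FBS, 2 mM L-alanyl-L-glutamine and 1mM Na pyruvate, or a special medium, at 37°C in 5% CO₂. Compound added 24 h after seeding, 10-point 3.16-fold series in 0.1% DMSO. Medium replaced and compound re-dosed at 168 h. Nuclei fixed and stained after 240 h, then imaged to give a relative cell count. gIC50 is the concentration giving growth midway between untreated and time-zero counts, from a 4-parameter fit.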

Assay [24] has as its system MeWo. Briefly: Antiproliferative activity against human MeWo cells assessed as cell growth inhibition incubated for 10 days. It is filed as functional. As to conditions: 240 h, time 10 day.
Assay [25] deals with Z-138. Briefly: In vivo inhibition of PRMT5 in human Z138 cells xenografted in mouse assessed as increase in SESN1 expression at 100 mg/kg, po BID measured for 7 days. It is filed as functional, organism-based. To be noted: time 7.0 day.
In assay [26] the test system is Z-138. Briefly: Antitumor activity against human Z138 cells xenografted in mouse at 25 to 50 mg/kg, po BID measured at 14 to 21 days. As to conditions: dose lower […], dose upper 50.0 mg/kg, time 14-21 day. It is filed as functional, organism-based. (In general: Xenograft models place foreign cells or tissue in a host animal.)
Assay [27] concerns JVM-2. Briefly: Induction of apoptosis in human JVM-2 cells assessed as early apoptotic cells incubated for 6 days by annexin-V/FITC propidium iodide staining based flow cytometry analysis. It is filed as functional, cell-based. As to conditions: dose <= 5000.0 nM, time 6.0 day. (Flow cytometry measures light scatter and fluorescence of single cells or particles in a stream.)

In assay [28] the test system is JeKo-1. Kind of assay: Induction of cell cycle arrest in human JeKo-1 cells assessed as increase in 2n cell population measured upto 5000 nM measured for 3 days by propidium iodide staining based flow cytometric analysis. The class given is functional. To be noted: time 3.0 day.
The subject of assay [29] is Z-138. Kind of assay: Induction of cell cycle arrest in human Z138 cells assessed as accumulation of cells at G1 phase cells measured upto 1000 nM by propidium iodide staining based flow cytometric analysis. The class given is functional. To be noted: time 1-10 day, TDE = time-dependent effect.

As for `O=C(NC[C@H](O)CN1CCc2ccccc2C1)c1ccnc(NC2CCC2)c1`, the 50% growth inhibitory concentration (GI50) in assay [1] was 0.0796 µM; in assay [2], 0.0997 µM; in [3], 0.0203 µM; in assay [4] it was 0.342 µM; in assay [5], 0.807 µM; in assay [6] it was 10 µM. Moreover, the GI50 came out at 0.0482 µM in assay [7]; 0.0464 µM in assay [8]; 0.181 µM in assay [9]; 0.0444 µM in assay [10]; 0.0877 µM in assay [11]; 0.718 µM in assay [12]. Also, the 50% growth inhibitory concentration (GI50) in assay [13] was 0.225 µM; in [14], 0.068 µM; in [15], 0.748 µM; in [16], 0.12 µM; in assay [17] it was 0.103 µM; in assay [18] it was 0.389 µM. Moreover, the GI50 came to 0.413 µM in assay [19]; 0.151 µM in [20]; 0.166 µM in assay [22]; 0.0167 µM in assay [23]; 0.249 µM in assay [24]. The result in assay [21] was Active.
Regarding `CC(=O)N1CCC(Nc2cc(C(=O)NC[C@H](O)CN3CCc4ccccc4C3)ncn2)CC1` [PEMRAMETOSTAT], in assay [25], the inhibition result was “Active”. The outcome in assay [26] and in [28] was inactive. Also, the Activity result in [27] is “Dose-Dependent Effect”; in assay [29] it was “Tde”.

The term GI50 denotes the concentration that inhibits growth by half.
